Results reported in ChEMBL document CHEMBL1141770, “Antineoplastic agents. 515. Synthesis of human cancer cell growth inhibitors derived from 3,4-methylenedioxy-5,4'-dimethoxy-3'-amino-Z-stilbene” (J Nat Prod, 2005).
Values after ≈ are worked out from the molar mass of the structure shown.

Assays:
[1] = system: P388; experiment: Cytotoxicity against mouse P388 cells by sulforhodamine B method; assay type: functional
Procedure, shortened: (§1)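 Sulforhodamine B assay, with growth inhibition read as reduced formation of cellular protein.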

[2] = system: BXPC-3; experiment: Growth inhibition of human BxPC3 cells by sulforhodamine B method; assay type: functional; procedure, shortened: as §1
[3] = system: SF-295; experiment: Growth inhibition of human SF295 cells by sulforhodamine B method; assay type: functional; procedure, shortened: as §1
[4] = system: NCI-H460; experiment: Growth inhibition of human NCI-H460 cells by sulforhodamine B method; assay type: functional; procedure, shortened: as §1
[5] = system: DU-145; experiment: Growth inhibition of human DU145 cells by sulforhodamine B method; assay type: functional; procedure, shortened: as §1
[6] = system: Neisseria gonorrhoeae; experiment: Antimicrobial activity against Neisseria gonorrhoeae ATCC 49226 by broth microdilution assay; assay type: functional
Procedure, shortened: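 Screened by broth microdilution following NCCLS guidelines for bacteria grown aerobically. Each assay was repeated at least twice, on separate days.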

[7] = system: Enterococcus faecalis; experiment: Antimicrobial activity against Enterococcus faecalis ATCC 29212 by broth microdilution assay; assay type: functional
Procedure, shortened: (§2)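 Broth microdilution following NCCLS standards: M7-A5 for aerobic bacteria and M27-A2 for yeasts. Each assay was repeated at least twice on separate days.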

[8] = system: MCF7; experiment: Growth inhibition of human MCF7 after 48 hrs by sulforhodamine B method; assay type: functional, cell-based; settings: MCF7, 48 h; procedure, shortened: as §1
[9] = species: Bos taurus; experiment: Displacement of [3H]vinblastine from bovine tubulin at 10 uM
Procedure, shortened: (§3)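 Bovine brain tubulin at 0.5 mg/mL (5.0 µM) with 5 µM [3H]vinblastine and inhibitor as stated, in 0.5 mM MgCl2, 0.1 M MES pH 6.9 and 4% (v/v) DMSO. Incubated 30 min at 20–22 °C. Bound label separated by centrifugal gel filtration on syringe columns at 2,000 rpm; result is % inhibition ± SD.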

[10] = species: Bos taurus; experiment: Displacement of [3H]colchicine from bovine tubulin at 2 uM
Procedure, shortened: (§4)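 Bovine brain tubulin at 0.1 mg/mL (1.0 µM) incubated with 5.0 µM [3H]colchicine and inhibitor at the stated concentration. Read-out is inhibition of radiolabel binding to tubulin, in % ± SD.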

[11] = species: Bos taurus; experiment: Displacement of [3H]vinblastine from bovine tubulin at 80 uM; procedure, shortened: as §3
[12] = Solubility in water; assay type: physicochemical
[13] = system: Cryptococcus neoformans; experiment: Antimicrobial activity against Cryptococcus neoformans ATCC 90112 by broth microdilution assay; assay type: functional; procedure, shortened: as §2
[14] = system: Streptococcus pneumoniae; experiment: Antimicrobial activity against Streptococcus pneumoniae ATCC 6303 by broth microdilution assay; assay type: functional; procedure, shortened: as §2
[15] = species: Bos taurus; experiment: Displacement of [3H]colchicine from bovine tubulin at 50 uM; procedure, shortened: as §4
[16] = Inhibition of bovine brain tubulin assembly; parameters: species or system Bos taurus
Procedure, shortened: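 Bovine brain tubulin at 1.0 mg/mL (10 µM) assembled with varying inhibitor concentrations. IC50 reported in µM ± SD.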

[17] = system: MCF7; experiment: Increase in mitotic index in human MCF7 cells at 10 times the IC50 concentration after 16 hrs; assay type: functional
Procedure, shortened: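 MCF-7 cells grown with drug for 16 h, then DNA stain added. Result is the percentage of cells in mitosis.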

Which GI50 [1] does the source give for `COc1ccc(/C=C\c2cc(OC)c3c(c2)OCO3)cc1NC(=O)[C@@H](N)Cc1ccc(OP(=O)(O)O)cc1` here?
The GI50 was greater than 10 µg/mL.

What about the GI50 [2] of the same molecule?
The GI50 was greater than 1 µg/mL.

What about the GI50 [3] of the same molecule?
Its GI50 is greater than 1 µg/mL.

What about the GI50 [4] of the same molecule?
The GI50 was greater than 1 µg/mL.

And the GI50 [5]?
Its GI50 is greater than 1 µg/mL.

What about the MIC [6] of the same molecule?
The MIC was 0.125 µg/mL (≈ 0.23 µM).

And the MIC [7]?
The MIC was 16 µg/mL (≈ 29.5 µM).

What about the GI50 [8] of the same molecule?
The GI50 was greater than 1 µg/mL.

For `CC[C@H](C)[C@@H]([C@@H](CC(=O)N1CCC[C@H]1[C@H](OC)[C@@H](C)C(=O)N[C@@H](Cc1ccccc1)c1nccs1)OC)N(C)C(=O)[C@@H](NC(=O)[C@H](C(C)C)N(C)C)C(C)C` [DOLASTATIN-10], which Activity [9] is on record?
Its Activity is 96%.

Which results are given for `COc1ccc(/C=C\c2cc(OC)c3c(c2)OCO3)cc1NC(=O)[C@H](Cc1ccc(OP(=O)(OCc2ccccc2)OCc2ccccc2)cc1)NC(=O)OCc1ccccc1`?
GI50 [1]: 0.133 µg/mL (≈ 0.155 µM); GI50 [2]: > 10 µg/mL; GI50 [3]: > 10 µg/mL; GI50 [4]: > 10 µg/mL; GI50 [5]: > 10 µg/mL; MIC [7]: 64 µg/mL (≈ 74.7 µM); GI50 [8]: > 10 µg/mL

Which results are given for `COc1ccc(/C=C\c2cc(OC)c(OC)c(OC)c2)cc1O` [COMBRETASTATIN A4]?
Activity [10]: 98%; Activity [9]: 0%; Activity [11]: 0%

What does the source list for `COc1ccc(/C=C\c2cc(OC)c3c(c2)OCO3)cc1NC(=O)[C@@H](N)Cc1ccc(O)cc1.Cl`?
GI50 [1]: 0.0329 µg/mL; GI50 [2]: 0.064 µg/mL; GI50 [3]: 0.064 µg/mL; GI50 [4]: 0.096 µg/mL; GI50 [5]: 0.08 µg/mL; GI50 [8]: 0.041 µg/mL; solubility [12]: < 100 µg/mL

Which GI50 [1] does the source give for `COc1ccc(/C=C\c2cc(OC)c3c(c2)OCO3)cc1NC(=O)[C@@H](N)CC(=O)[O-].[Na+]` here?
The GI50 was 0.361 µg/mL.

What about the GI50 [2] of the same molecule?
Its GI50 is 0.38 µg/mL.

And the GI50 [3]?
The GI50 was 0.25 µg/mL.

And the GI50 [4]?
Its GI50 is 0.3 µg/mL.

And the GI50 [5]?
Its GI50 is 0.33 µg/mL.

What about the GI50 [8] of the same molecule?
Its GI50 is 0.51 µg/mL.

And the solubility [12]?
Its solubility is less than 100 µg/mL.

Which results are given for `COc1ccc(/C=C\c2cc(OC)c3c(c2)OCO3)cc1NC(=O)[C@H](Cc1ccc(OP(=O)([O-])O)cc1)NP(=O)(O)O.[Na+]`?
GI50 [1]: 0.27 µg/mL; GI50 [2]: 18.6 µg/mL; GI50 [3]: > 1 µg/mL; GI50 [4]: > 1 µg/mL; GI50 [5]: > 1 µg/mL; MIC [6]: 4 µg/mL; GI50 [8]: 1.3 µg/mL

With `COc1ccc(/C=C\c2cc(OC)c3c(c2)OCO3)cc1NC(=O)[C@H](C)[C@@H](OC)[C@@H]1CCCN1.O=C(O)C(F)(F)F` as the molecule, how does the GI50 [1] read?
Its GI50 is 0.0263 µg/mL.

And the GI50 [2]?
The GI50 was 0.23 µg/mL.

What about the GI50 [3] of the same molecule?
The GI50 was 0.054 µg/mL.

And the GI50 [4]?
Its GI50 is 0.062 µg/mL.

What about the GI50 [5] of the same molecule?
Its GI50 is 0.26 µg/mL.

What about the MIC [13] of the same molecule?
Its MIC is 64 µg/mL.

What about the MIC [6] of the same molecule?
The MIC was 16 µg/mL.

What about the MIC [14] of the same molecule?
The MIC was 8 µg/mL.

And the MIC [7]?
The MIC was 32 µg/mL.

What about the GI50 [8] of the same molecule?
Its GI50 is 0.07 µg/mL.

Which results are given for `COc1ccc(/C=C\c2cc(OC)c3c(c2)OCO3)cc1NC(=O)[C@H](CC(=O)OC(C)(C)C)NC(=O)OC(C)(C)C`?
GI50 [1]: 0.385 µg/mL (≈ 0.675 µM); GI50 [2]: 3.4 µg/mL (≈ 5.96 µM); GI50 [3]: 2.4 µg/mL (≈ 4.21 µM); GI50 [4]: 1.7 µg/mL (≈ 2.98 µM); GI50 [5]: 2.3 µg/mL (≈ 4.03 µM); GI50 [8]: 3 µg/mL (≈ 5.26 µM)

Which Activity [15] does the source give for `CC[C@H](C)[C@@H]([C@@H](CC(=O)N1CCC[C@H]1[C@H](OC)[C@@H](C)C(=O)O)OC)N(C)C(=O)[C@@H](NC(=O)[C@H](C(C)C)N(C)C)C(C)C` here?
The Activity was 5.2%.

What about the Activity [11] of the same molecule?
The Activity was 87%.

Which results are given for `COc1ccc(/C=C\c2cc(OC)c3c(c2)OCO3)cc1NC(=O)[C@H](Cc1ccc(OC(C)(C)C)cc1)NC(=O)OCc1ccccc1`?
GI50 [1]: 0.38 µg/mL (≈ 0.582 µM); GI50 [2]: 0.049 µg/mL (≈ 0.0751 µM); GI50 [3]: 0.44 µg/mL (≈ 0.674 µM); GI50 [4]: 0.41 µg/mL (≈ 0.628 µM); GI50 [5]: 0.39 µg/mL (≈ 0.597 µM); GI50 [8]: 0.36 µg/mL (≈ 0.552 µM)

Which GI50 [1] does the source give for `COc1ccc(/C=C\c2cc(OC)c3c(c2)OCO3)cc1NC(=O)[C@H](C)[C@@H](OC)[C@@H]1CCCN1C(=O)OC(C)(C)C` here?
The GI50 was 0.225 µg/mL (≈ 0.396 µM).

And the GI50 [2]?
The GI50 was 0.58 µg/mL (≈ 1.02 µM).

What about the GI50 [3] of the same molecule?
The GI50 was 0.53 µg/mL (≈ 0.932 µM).

What about the GI50 [4] of the same molecule?
The GI50 was 0.75 µg/mL (≈ 1.32 µM).

What about the GI50 [5] of the same molecule?
The GI50 was 1.9 µg/mL (≈ 3.34 µM).

What about the MIC [13] of the same molecule?
Its MIC is 64 µg/mL (≈ 113 µM).

What about the GI50 [8] of the same molecule?
Its GI50 is 0.38 µg/mL (≈ 0.668 µM).

What does the source list for `CC[C@H](C)[C@@H]([C@@H](CC(=O)N1CCC[C@H]1[C@H](OC)[C@@H](C)C(=O)Nc1cc(/C=C\c2cc(OC)c3c(c2)OCO3)ccc1OC)OC)N(C)C(=O)[C@@H](NC(=O)[C@H](C(C)C)N(C)C)C(C)C`?
GI50 [1]: < 0.01 µg/mL; GI50 [2]: 0.048 µg/mL (≈ 0.0545 µM); GI50 [3]: 0.0031 µg/mL (≈ 0.00352 µM); GI50 [4]: 0.025 µg/mL (≈ 0.0284 µM); GI50 [5]: 0.02 µg/mL (≈ 0.0227 µM); IC50 [16]: 1300 nM; Activity [15]: 30%; Activity [9]: 48%; Activity [11]: 87%; GI50 [8]: 0.032 µg/mL (≈ 0.0364 µM); Activity [17]: 57%

For `COc1ccc(/C=C\c2cc(OC)c3c(c2)OCO3)cc1NC(=O)[C@H](Cc1ccc(OP(=O)(OCc2ccccc2)OCc2ccccc2)cc1)NP(=O)(OCc1ccccc1)OCc1ccccc1`, which GI50 [1] is on record?
Its GI50 is 10 µg/mL (≈ 10.2 µM).

Which Activity [10] does the source give for `COc1ccc(/C=C\c2cc(OC)c3c(c2)OCO3)cc1N` here?
Its Activity is 85%.

And the Activity [9]?
The Activity was 0%.

What about the Activity [11] of the same molecule?
The Activity was 0%.
